For data set [1], the system named is MEC. It counts as cell-based, human. Conditions: 72 h.
Data set [2] has as its system HUVEC. Put plainly: CytoTox-ONE LDH release cytotoxicity assay on HUVEC. As to conditions: 10μM peptide, 72 h.
Data set [3] concerns LEC.
Another data set deals with cell apoptosis. Conditions: cited from earlier work.
Data set [4] concerns HUVEC. It counts as cell-based, human. Conditions: 72 h.
Data set [5] relates to LEC. Conditions: 20 h.
Data set [6] relates to LEC. It counts as cell-based, human. Conditions: 72 h.
The subject of data set [7] is LEC. In words: RTCA E-plate LEC adhesion assay. As to conditions: read-out: IC50 LEC adhesion; cell index at 1 h; 100, 33, 11, 3.7, 1.2μM. It counts as cell-based, human. In short, it runs like this:
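LEC seeded at 25,000 cells/well in EGM-2MV medium onto E-plate wells already holding peptide, so the cells dilute the peptide to its final concentration. Plate equilibrated 30 min at room temperature, then loaded into the RTCA system. Cell index analysed at 1 h as the adhesion read-out.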

In data set [8] the test system is MEC. In words: CytoTox-ONE LDH release cytotoxicity assay on MEC. As to conditions: 72 h, complete media control = 100%; for LDH level, MEC: 10μM peptide; for LDH activity compared to the control, MEC: 100μM peptide. Background: LDH in the medium is a marker of cell lysis.
Data set [9] deals with LEC. In words: CytoTox-ONE LDH release cytotoxicity assay on LEC. Conditions: 72 h, complete media control = 100%.

The source of these data is PMC3206162 (The international journal of biochemistry & cell biology, 2011).

Like-named read-outs stand apart in the source and are kept apart here. No end group written: not given here.

Turning to LLHISLLLIESRLE [SP5032], in the data set with MEC [1], inhibition was half-maximal at 80.1 ± 47.9 µM (IC50). For the same molecule, the “cytotoxic (LDH) activity, HUVEC” value with HUVEC [2] is “significant cytotoxic activity”.
Consider LLRISLLLIESWLE [SP5033], for which, in the data set with MEC [1], the IC50 (in general, the concentration needed to halve the response being measured) worked out at 81.1 ± 37.2 µM. The “LDH activity compared to the control, LEC” value in the data set with LEC [3] is “significant LDH activity”.
In the case of “LLRISLLLIQSWLE [tilted PRL peptide, reference compound]”, the cell apoptosis entry in the data set with cell apoptosis (ref Nguyen et al., 2006) is “led to cell apoptosis”.
In the data set with MEC [1], LLRLLLLIESWLE [SP5030] displayed an IC50 of 93.2 ± 42.3 µM. Besides, the “cytotoxic (LDH) activity, HUVEC” value in the data set with HUVEC [2] is “significant cytotoxic activity”.
With LLRSSLILLQGSWF [SP5031], the IC50 in the data set with HUVEC [4] is 96.9 ± 34.3 µM; with MEC [1] it was 83.4 ± 21.9 µM; in the data set on LEC [5] it was 25.1 µM; in the data set on LEC [6] it was 158 ± 122 µM; with LEC [7], 24.2 µM.
As for LMRKSQILISSWF [SP5028], the IC50 in the data set with HUVEC [4] amounted to 58.2 ± 35.2 µM. In the data set on MEC [8], the “LDH level, MEC” value is listed as “more than 150%” and the “LDH activity compared to the control, MEC” value is listed as “more than 200%”.
Regarding RLRLLTLQSWLL [SP5001], half-maximal inhibition in the data set on HUVEC [4] (IC50) required 50.7 ± 31.8 µM. The same molecule registered an IC50 in the data set with MEC [1] of 52.4 ± 27.8 µM. In the data set with LEC [9], the “LDH activity compared to the control, LEC” value is listed as “significant LDH activity”. Also, in the data set on MEC [8], the “LDH level, MEC” value is “more than 150%” and the “LDH activity compared to the control, MEC” value is “more than 200%”.

B1: PRL protein: prolactin (PRL) protein (protein, UniProt P01236 29-227, looked up)
Prolactin: LPICPGGAARCQVTLRDLFDRAVVLSHYIHNLSSEMFSEFDKRYTHGRGFITKAINSCHTSSLATPEDKEQAQQMNQKDFLSLIVSILRSWNEPLYHLVTEVRGMQEAPEAILSKAVEIEEQTKRLLEGMELIVSQVHPETKENEIYPVWSGLPSLQMADEESRLSAYYNLLHCLRRDSHKIDNYLKLLKCRIIHNNNC
B1: the “apoptosis in a prostate cancer model” value in the data set on cell apoptosis (prostate cancer model, ref Giuffrida et al., 2010) is “induced apoptosis”.
